Bioassay records as filed in PubChem BioAssay.
HGIII-sPLA2 inh: human group III sPLA2 inhibitors, primary screen, biochemical, QFRET, BODIPY PC-A2 liposome substrate; QFRET BODIPY PC-A2 liposome hydrolysis, fluorescence; inhibition, % at 12.2 µM; 370,000 tested, 0.56% active;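 active = inhibition above mean plus 3 SD of compounds lying within the high and low control bounds, cut at about 19% in these data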;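 also: 0% = median of test compound wells and 100% = no enzyme DMSO wells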
Arrestin-AP2 inh: inhibitors of beta-arrestin/AP2 binding, primary screen, biochemical, GPCR trafficking, flow cytometry; beta-arrestin 1 C-terminal peptide binding to AP2 beta2-adaptin appendage (human); FITC-arrestin peptide / GST-AP2 beads; AP2 beta2 appendage carries R879A mutation; inhibition, % at 10 µM; 340,000 tested, 0.31% active;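 active = inhibition above a set limit, near 3 SD of compounds lacking own fluorescence, cut at about 54% in these data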;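 also: plate controls were DMSO wells for no effect and 5 µM unlabelled arrestin peptide for full effect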
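Assay system: GST-AP2 R879A bound to glutathione beads, E. coli-expressed; Medium: PBS with 0.05% Tween 20 and 0.1% BSA; Also added: fluorescein-tagged arrestin peptide at 50 nM final; Timing: 12 min plus 1 h, RT; Measured by: flow cytometry, FL1 (488/535 nm); Evaluation: percent drop in bead-associated FITC signal.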
HTR2A ag: mouse Htr2a agonists via beta-arrestin recruitment, primary screen, cell-based, luminescence; CHO-K1 mHTR2A beta-arrestin complementation; percent of 30 µM serotonin response; activation, % at 7.6 µM; 360,000 tested, 0.66% active;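 active = activation above a run cutoff, the mean activation of all tested compounds plus 3 SD, cut at about 14% in these data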;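 also: 0% = plate median of compound wells and 100% = 30 µM serotonin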
Target sequence (P35363 whole entry, looked up): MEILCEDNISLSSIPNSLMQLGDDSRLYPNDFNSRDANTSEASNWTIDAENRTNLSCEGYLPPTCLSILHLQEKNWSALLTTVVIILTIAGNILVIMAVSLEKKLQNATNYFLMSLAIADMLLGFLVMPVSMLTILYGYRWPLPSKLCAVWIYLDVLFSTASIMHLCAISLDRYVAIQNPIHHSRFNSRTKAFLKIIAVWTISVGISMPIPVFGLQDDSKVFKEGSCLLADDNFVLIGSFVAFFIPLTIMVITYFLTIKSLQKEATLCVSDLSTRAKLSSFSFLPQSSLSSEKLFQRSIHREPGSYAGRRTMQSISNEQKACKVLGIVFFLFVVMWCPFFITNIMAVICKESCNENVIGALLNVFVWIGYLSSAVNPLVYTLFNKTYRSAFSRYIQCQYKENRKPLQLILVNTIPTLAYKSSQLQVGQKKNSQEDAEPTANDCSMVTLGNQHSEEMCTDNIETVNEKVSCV
NRP1-CendR mod: modulators of CendR peptide binding to NRP-1, primary screen, biochemical, fluorescence polarization, uHTS; Neuropilin-1 (Homo sapiens), O14786; FAM-RPARPAR peptide binding to NRP-1; inhibition, % at 25 µM; 360,000 tested, 0.85% active;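 active = inhibition or corrected inhibition above about 18%, plus a signal ratio from 0.5 to 1.5, limit read from the data, passing the limit was not always enough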
Hep lipid drop: inhibitors of hepatocyte lipid droplet formation, primary screen, imaging, high-throughput imaging, BODIPY stain; AML12 mouse hepatocytes, oleate lipid droplets; inhibition, % at 6.5 µM; 240,000 tested, 0.4% active;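 active = lipid droplet intensity inhibited by at least 50%, with more than 500 cells counted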
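Material – AML12 mouse liver cells · Also added – oleate loading, 100 µM · Compound dosing – 6.5 µM single-point dosing · Times – overnight treatment with compound plus oleate · Measured by – fluorescence imaging, 20x objective, two fields per well · Read-out – percent inhibition of filter-corrected integrated lipid droplet intensity per well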
PfM18AAP inh: PfM18AAP inhibitors, malaria aminopeptidase, primary screen, biochemical, QFRET, recombinant enzyme; H-Glu-NHMec fluorogenic cleavage; inhibition, % at 7.35 µM; 290,000 tested, 1.2% active;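 active = inhibition above the campaign mean inhibition over all tested compounds plus 3 SD, cut at about 28% in these data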;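 also: 0% = plate median of test compound wells and 100% = 2 mM ZnCl2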
Arr AP2 CP1: inhibitors of arrestin peptide binding to AP2, confirmation, biochemical, cherry pick 1, flow cytometry beads | 1,300 tested, 2% active | inhibition, % at 10 µM | GST-AP2 beads, FITC arrestin peptide binding; GST-fused beta2-adaptin appendage, R879A mutant | shares compounds with Arrestin-AP2 inh | AID 504908, 2011;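 active = inhibition above a set limit, roughly 3 SD of non-fluorescent compound noise, cut at about 38% in these data; inactive = inhibition at or below that limit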;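 also: loss of bead fluorescence from 50 nM FITC arrestin peptide bound to appendage; 0% = negative control wells and 100% = excess unlabelled arrestin peptide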
GST-FITC bead: GST-fluorescein capture on glutathione beads, confirmation, artefact control for arrestin-AP2 inhibitor project, biochemical, cherry pick 1, flow cytometry. shares compounds with Arrestin-AP2 inh. GST-fluorescein binding to GSH beads, fluorescence, counter-screen. inhibition, % at 10 µM. 1,300 tested, 2% active. AID 588338, 2011;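 active = inhibition above 50%, about 3 SD of the inhibition seen with non-fluorescent compounds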;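 also: fluorescein maleimide labelled GST captured on 4 micron glutathione beads; higher means more loss of bead fluorescence from quenching or blocked binding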
* = called active by the depositor; / = no result shown. Compounds with a hit are over-represented: about 3.3% of the library has one in this group of screens.

SMILES	HGIII-sPLA2 inh	Arrestin-AP2 inh	HTR2A ag	NRP1-CendR mod	Hep lipid drop	PfM18AAP inh	Arr AP2 CP1	GST-FITC bead
C[C@H](CO)N1C[C@H](C)[C@H](CN(C)C(=O)Cc2ccccc2)OCc2cnnn2CCCC1=O	6	/	2	6	/	/	/	/
CC(=O)c1ccc(-n2ccc(=O)cc2)cc1	10	60*	4	-2	6	-8	-5	-4
CCc1ccc(C(=O)COC(=O)c2cc([N+](=O)[O-])ccc2NCCO)cc1	-30	57*	-2	-3	13	-9	-2	-7
COc1cccc(CN(c2ccccc2C(=O)O)S(=O)(=O)c2ccc(C)cc2)c1	-9	-1	-2	4	/	/	/	/
CCOC(=O)C1=C(COC(=O)CCOc2ccc(C)cc2)NC(=O)NC1C (stereo not given)	1	12	5	8	/	/	-5	-11
CCOc1ccccc1NC(=O)Cn1nnc(C(=O)NCc2ccc3c(c2)OCO3)c1N	-6	0	-5	-12	1	-17	/	/
Cc1ccc(C(=O)NCC(=O)OCC(=O)c2c(N)n(C)c(=O)n(C)c2=O)s1	0	75*	3	2	/	-3	-12	3
COC(=O)[C@]12C[C@H](CC(=O)N3CCN(C(=O)C4CC4)CC3)C(=O)N(Cc3cccc4ccccc34)C1=C[C@H](C(C)C)O[C@@H]2C1CC1	-7	/	/	/	/	/	/	/
COC1=C/C(=C/c2c(N)n3nc(CC(=O)N4CCCC4)sc3nc2=O)C=CC1=O	-22	12	0	-114	-1	3	/	/
Cc1ccc(-c2cc(C(F)F)n3ncc(C(=O)N4CCCc5ccccc54)c3n2)cc1	0	-4	6	1	-2	-3	-2	-2
Cc1ccnc(NC(=O)c2cccc(S(=O)(=O)N3CCCC3)c2)c1	0	60*	2	14	37	-2	24	1
Cc1c(/C=N/Nc2nc3ccccc3[nH]2)c2ccccc2n1C	6	42	-9	-8	26	14	/	/
COc1ccc2nc(C)cc(N3CCN(S(=O)(=O)c4ccccc4F)CC3)c2c1	-6	62*	-18	6	/	/	-4	-6
Cc1csc(NC(=O)c2ccc(Cn3nc(C)c(Br)c3C)o2)n1	-10	58*	3	5	-5	0	-15	3
CCCOc1ccc(C(=O)CCNc2cccc(Cl)c2)cc1	2	57*	3	6	10	4	5	-1
COc1ccc(CCN2CC(C(=O)NCCc3ccc(F)cc3)CCC2=O)cc1 (stereo not given)	3	11	5	1	-1	-4	4	-5
CC1CN(S(=O)(=O)c2ccc(CN3C(=O)c4cccnc4C3=O)cc2)c2ccccc2O1 (stereo not given)	-1	59*	5	2	7	-2	-3	-5
C1CCN(c2nc(N3CCCCC3)nc(N3CCNCC3)n2)CC1	-10	101*	9	-7	/	-6	1	-1
CCCCOCCCNC(=O)C[C@@H]1C[C@@]2(C(=O)OCC)CCC=C2N(Cc2cccc3ccccc23)C1=O	-23	/	1	-2	/	/	/	/
Cc1noc(C)c1-c1ccc(C(=O)NCc2cccc(Cl)c2)c2occc12	-8	/	-5	-3	/	/	/	/
Cc1c(Cl)cccc1NC(=O)Nc1ccc(C(N)=O)cc1	13	104*	-1	-2	7	0	0	5
CCN(C(=O)Cn1cnc2c1c(=O)n(C)c(=O)n2C)C1CCCCC1	6	61*	13	13	/	/	-2	-12
COc1cc(C)ccc1Oc1nc(-c2ccccc2O)nc2ccccc12	7	17	-1	3	8	-4	/	/
O=C(Nc1ccc(C(F)(F)F)cc1)OC1CC2CC1[C@H]1CCCCN1[C@H]2Cc1ccccc1 (stereo not given in full)	1	/	/	/	/	/	/	/
CCC(C)N1CC(O)=C(c2nc3ccccc3[nH]2)C1=N (stereo not given)	14	1	-4	0	/	-7	/	/
SMILES	HGIII-sPLA2 inh	Arrestin-AP2 inh	HTR2A ag	NRP1-CendR mod	Hep lipid drop	PfM18AAP inh	Arr AP2 CP1	GST-FITC bead
O=C(NCCCN1CCOCC1)C1CC(=O)N(CCc2ccccc2)C1 (stereo not given)	1	4	-2	1	-15	0	/	/
O=C(NCC(F)(F)F)N1CCOCC1	-6	68*	6	4	5	-6	5	-6
Cc1nn(-c2ccc(F)cc2)c(Cl)c1/C=C/C(=O)OCC(=O)Nc1c(F)c(F)c(F)c(F)c1F	-4	104*	-4	4	15	-4	-4	-2
CN(C)S(=O)(=O)N1CCN(C(=O)N2CCCCCC2)CC1	8	10	0	-6	12	-13	/	/
COc1cc(CNCc2ccccc2)cc(Cl)c1OC	-5	46	4	-4	-66	-1	/	/
COc1ccc(S(=O)(=O)N2CCN(C)CC2)cc1NC(=O)c1ccccc1	2	-6	-2	3	5	1	-3	-7
COC(c1ccccc1)c1nnc(CCC(=O)N2CCN(C3CCCC3)CC2)o1 (stereo not given)	2	69*	0	3	10	-1	17	-8
COc1cc2c(cc1NC(=O)Nc1ccc(F)cc1)oc1ccccc12	10	-2	-2	0	0	-3	-11	-7
CCCC(=O)Nc1cc(OC)c(OC)cc1C(=O)O	2	1	-2	13	-11	2	/	/
O=C(Nc1ccncc1)Nc1cccc(C(F)(F)F)c1	-18	30	-7	8	3	4	/	/
c1ccc(COc2ccc(-c3cc4nc(NCCN5CCOCC5)ccn4n3)cc2)cc1	-32	/	-6	-37	/	/	/	/
CCOC(=O)c1c(-c2cccs2)csc1NC(=O)CN1CC(C)OC(C)C1 (stereo not given)	-3	72*	-4	-12	-1	-2	6	-3
Cc1ccc(N2C(=N)/C(=C3/Nc4ccccc4S3)C(c3ccccc3)C2=O)cc1 (stereo not given)	3	56*	0	0	-4	2	1	-3
CC(=O)Nc1cccc(/C(C)=N/NC(=O)c2ccc(O)cc2)c1	-2	-2	-3	9	13	3	/	/
